For data set [1] the following is noted: cited from earlier work.
Data set [2] deals with cytochrome P450 (CYP) 3A4. Particulars: cited from earlier work.
For data set [3] the following is noted: cited from earlier work. The source holds these as a separate data set.
Data set [4] in a line: Population pharmacokinetic analysis of daclatasvir plasma concentrations. In kind it is in vivo, human. The method in brief:
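Japanese adults ≥ 20 years with chronic HCV genotype 1 (compensated cirrhosis allowed) from 4 clinical studies; oral 10 or 60 mg once daily, with asunaprevir or pegIFN/RBV. Plasma levels by validated LC‑MS/MS; below‑LLOQ samples excluded. Nonlinear mixed‑effects model: log‑normal interindividual variability, log‑transform‑both‑sides residual error, backward covariate elimination (P < .001), bootstrap 95% CIs.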

The conditions of data set [5]: healthy Japanese volunteers, within the dose range studied; cited from earlier work.
Data set [6] has as its system P‐glycoprotein transporter. Particulars: cited from earlier work.
Data set [7] in a line: Population pharmacokinetic analysis of asunaprevir plasma concentrations. In kind it is in vivo, human. The method in brief:
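Japanese adults ≥20 y with chronic genotype 1 HCV (compensated cirrhosis allowed), from 2 clinical studies; oral 200 or 600 mg twice-daily tablet or 100 mg twice-daily soft-gel. Plasma by validated LC-MS/MS; below-LLOQ excluded. One-compartment, first-order absorption; log-normal IIV on CL/F, V/F; additive log-scale residual. Backward elimination (P < .001); bootstrap 95% CIs; 5th/95th covariate percentiles versus typical.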

For data set [8] the following is noted: tablet formulation used in phase 1/2 studies; cited from earlier work.
For data set [9] the following is noted: mild impairment (Child‐Pugh class A cirrhosis); cited from earlier work.
In data set [10] the test system is organic anion transporting polypeptide(OATP). The following applies: asunaprevir; cited from earlier work.
The subject of a further data set is CYP2D6. Particulars: asunaprevir; cited from earlier work.
For data set [11] the following is noted: cited from earlier work. The source holds these as a separate data set.
Where [12] appears, read: final popPK model, Japanese HCV subjects.

Structures are written as SMILES. Read-outs that look alike come from different tables or passages of the source.

We go through 2 compounds from article PMC6174986 (Journal of Clinical Pharmacology, 2018).

With `COC(=O)N[C@H](C(=O)N1CCC[C@H]1c1nc(-c2ccc(-c3ccc(-c4c[nH]c([C@@H]5CCCN5C(=O)[C@@H](NC(=O)OC)C(C)C)n4)cc3)cc2)c[nH]1)C(C)C` [daclatasvir, Daclatasvir], the “Association between exposure and degree of hepatic impairment or biochemical/serological markers of liver dysfunction” value in [1] was “no obvious association”. In data set [2] (daclatasvir), the “Effects on levels of the sensitive CYP3A probe midazolam in plasma” value is “minimal effects”; the “Interaction with CYP3A4” value was “substrate and weak inducer”. Besides, in [3], the “Excreted via feces in an unchanged form” value was about 88% and the Renal elimination is reported as ~7 % of dose. Further, in data set [4] (base popPK model), the “Interindividual variability of CL/F” value stood at 39.7% and the “Interindividual variability of V/F” value is reported as 40.7%. Further, the “Effect of cirrhosis status and ALT/AST levels on CL/F” value in data set [4] (covariate analysis) is recorded as “not identified as significant covariates”. In addition, the “CL/F reduction, women relative to men” value in [4] (final model) was “approximately 10%”. For the same compound, the “V/F lower than at median (reference) body weight of 56 kg” value in data set [4] (final model, 5th percentile of baseline body weight, 42.8 kg) was about 15%. In data set [4] (final model, 95th percentile of baseline body weight, 78 kg), the “V/F higher than at median (reference) body weight of 56 kg” value was about 22%. In data set [4] (final popPK model), the “Interindividual variability of CL/F” value is recorded as 39.4%; the “Interindividual variability of Ka” value was found to be 86.9%; the “Interindividual variability of V/F” value worked out at 38.1%; the “Random effect CL/F: V/F, ω1,2, covariance (correlation)” value was 0.141 (0.941). Moreover, the “Ka (absorption rate constant), θ3” value in data set [4] (setting [12]) is recorded as 0.865 h^‐1. In [4] (final popPK model, Japanese HCV subjects, reference BBWT 56 kg), the “V/F (apparent volume of central compartment), θ2” value is 64.2 L. In addition, the “V/F ∼BBWT (baseline body weight) covariate coefficient, θ14” value in data set [4] (final popPK model, reference 56 kg) turned out to be 0.605. In addition, the “CL/F ∼BCRCL (baseline creatinine clearance) covariate coefficient, θ10” value in [4] (final popPK model, reference 86.48 mL/min) came out at 0.235. The “Dose‐exposure relationship” value in data set [5] was “generally linear”. Besides, in [6] (daclatasvir), the “Interaction with P‐glycoprotein transporter” value is “substrate and inhibitor”.

Turning to `C=C[C@@H]1C[C@]1(NC(=O)[C@@H]1C[C@@H](Oc2ncc(OC)c3ccc(Cl)cc23)CN1C(=O)[C@@H](NC(=O)OC(C)(C)C)C(C)(C)C)C(=O)NS(=O)(=O)C1CC1` [asunaprevir, Asunaprevir], the “Impact of OATP1B1 haplotypes (4 categories) on CL/F” value in data set [7] (covariate analysis, Japanese population) is given as “did not show statistical significance”. Moreover, in [7] (final model, AST at last PK sampling point 16 U/L, higher), the “CL/F at 5th percentile of time‐varying AST compared with the median baseline AST” value is reported as 1.57 fold. Moreover, in data set [7] (final model, baseline AST 22 U/L, higher), the “CL/F at 5th percentile of baseline AST relative to median baseline AST of 52 U/L” value amounted to 1.67 fold. In addition, the “CL/F for cirrhotic subjects relative to subjects without cirrhosis” value in [7] (final model, printed as fold lower) stood at 0.65 fold. In [7] (final popPK model), the “Interindividual variability of CL/F” value was determined as 41.5% and the “Interindividual variability of V/F” value came out at 93.4%. The “Ka (absorption rate constant), θ3” value in data set [7] (setting [12]) was 0.228 h^‐1. The “V/F (apparent volume of central compartment), θ2” value in [7] (final popPK model, Japanese HCV subjects, phase 2 tablet reference) was found to be 75.1 L. Also, the “Interaction with CYP3A4” value in [2] (asunaprevir) was “weak inducer and sensitive substrate”. Further, the Food effect entry in data set [8] is reported as “Significant food effects”. Moreover, the “Steady‐state exposures” value in data set [9] was “not changed”. Moreover, in [10], the “Interaction with OATP‐mediated uptake transport” value was “weak inhibitor and sensitive substrate”. The “Interaction with CYP2D6” value in the data set with CYP2D6 is listed as “moderate inhibitor”. Moreover, the “Dose‐exposure relationship” value in data set [5] is given as “generally increased dose‐proportionally”. Besides, in data set [11] (AI447017, phase 2 study, 200‐mg tablet formulation), the “Observed AUC” value is given as 2950 ng·h/mL. Moreover, the “Observed AUC” value in data set [11] (AI447026, phase 3 study, 100‐mg soft‐gel capsule) is listed as 2155 ng·h/mL. Besides, the “Interaction with p‐glycoprotein” value in data set [6] (asunaprevir) is “weak inhibitor”.
